# MC4R barr agon: agonists of human melanocortin 4 receptor (MC4R) beta-arrestin; 360,000 tested, 0.98% active; activation, % at 8.9 µM; U2OS MC4R beta-arrestin complementation, luminescence; percent of melanotan II response, DMSO zero;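 active = activation above a per-plate cutoff, the mean activation of sample wells on that plate plus 3 SD, cut at about 8% in these data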
# EBI2 antag: EBI2 (human) antagonism; P32249; EBI2 beta-arrestin recruitment, luminescence, 7a,25-OHC stimulated; inhibition, % at 5 µM; 360,000 tested, 0.81% active; AID 651636; in the data active = inhibition above about 38%;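 note: enzyme fragment complementation signal reports receptor beta-arrestin coupling in cells; 0% = agonist plus DMSO wells and 100% = wells without agonist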
# Target sequence (P32249 whole entry, looked up, the tested form may be a part): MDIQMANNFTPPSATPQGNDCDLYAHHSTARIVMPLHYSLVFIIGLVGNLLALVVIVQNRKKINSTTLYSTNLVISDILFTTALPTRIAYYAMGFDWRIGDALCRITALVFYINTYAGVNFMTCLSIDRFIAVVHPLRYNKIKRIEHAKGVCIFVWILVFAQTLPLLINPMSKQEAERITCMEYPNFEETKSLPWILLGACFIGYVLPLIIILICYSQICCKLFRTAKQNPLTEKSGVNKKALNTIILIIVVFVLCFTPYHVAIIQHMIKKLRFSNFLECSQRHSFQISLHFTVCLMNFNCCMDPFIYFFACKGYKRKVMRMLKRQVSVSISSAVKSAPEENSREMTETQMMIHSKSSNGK
# MC4R antag cAMP: antagonists of human melanocortin 4 receptor (MC4R); P32245; MC4R-expressing cells, MTII-stimulated cAMP, LANCE TR-FRET; inhibition, % at 6.5 µM; 360,000 tested, 0.48% active;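 active = inhibition above its plate's cutoff, the mean of tested wells on that plate plus 3 SD, cut at about 29% in these data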;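 note: 0% = Melanotan II alone and 100% = Melanotan II plus saturating MCL0020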
#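 Assay system: U2OS cells stably expressing human melanocortin 4 receptor (MC4R) / Dosing: 6.5 µM / Timing: compound 30 min, challenge 1 h, detection 1 h / Measured by: Eu-cAMP/anti-cAMP TR-FRET, emission 671 nm / Replicates: singlicate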
# m5-HT2A agonist: activates the mouse 5-HT2A serotonin receptor. P35363. CHO-K1 mHTR2A beta-arrestin complementation, luminescence; percent of 30 µM serotonin response. activation, % at 7.6 µM. 360,000 tested, 0.66% active. AID 624169;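 active = activation above a run cutoff, the mean activation of all tested compounds plus 3 SD, cut at about 14% in these data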;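 note: 0% = plate median of compound wells and 100% = 30 µM serotonin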
# OPRM1 ag: activates human mu opioid receptor in HTR2A counterscreen. activation, % at 9.3 µM. shares compounds with m5-HT2A agonist. 2,300 tested, 5.3% active. U2OS OPRM1 beta-arrestin PathHunter, luminescence; DMSO 0%, DAMGO 9.3 µM 100%. AID 624380;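 active = mean activation above the mean of DMSO-only wells plus 3 SD, cut at about 0.5% in these data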
# HTR2A ag conf: confirmation of mouse HTR2A serotonin receptor agonists; activation, % at 7.6 µM; CHO-K1 PathHunter beta-arrestin recruitment, luminescence; DMSO 0%, 30 µM serotonin 100%; 2,300 tested, 19% active; shares compounds with m5-HT2A agonist;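 active = mean activation across triplicates above the hit threshold derived in the original primary screen, cut at about 15% in these data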
# Numbers without * were called inactive; nt = not tested or not shown; ! = not confirmed by another sample. In the library only some 2.8% were active in any assay of this set; here they are far more common.
SMILES,MC4R barr agon,EBI2 antag,MC4R antag cAMP,m5-HT2A agonist,OPRM1 ag,HTR2A ag conf
COc1cc(OC)c2c(C)cc(=O)oc2c1C(CCN1CCN(c2ccccc2)CC1)c1ccc2c(c1)OCO2 (configuration not stated),0,20,2,21*,-1,72*
CC(=O)N/N=C/c1cc([N+](=O)[O-])ccc1OCCOc1ccccc1,0,-3,7,-2,nt,nt
CN1C(=O)CC(Sc2ncccc2C(=O)O)C1=O (configuration not stated),2,-1,-7,15*,-1,1
CCCCN(C(=O)CCC(=O)Nc1cc(C)on1)C(C(=O)NC1CCCC1)c1cccc(OC)c1 (configuration not stated),3,7,4,14*,-1,-5
Nc1nc(CN2CCN(c3ccccn3)CC2)nc(Nc2ccc(Cl)cc2)n1,-3,-4,4,15*,0,73*
CCc1cc(C(=O)c2ccc(OC)cc2)c(NC(=O)CC(C)(C)CC(=O)O)s1,0,2,8,3,nt,nt
C[C@]12c3[nH]c4ccc(Cl)cc4c3CCN1C(=O)[C@@H](CC(=O)NCCC1=CCCCC1)C[C@@H]2C(=O)N1CCOCC1,2,13,4,23*,-1,-6
CCn1c(N2CCN(S(=O)(=O)c3ccc(OC)cc3)CC2)nc2ccccc21,-1,-6,1,17*,0,44*
O=C(CN1CCC(C(=O)c2ccc(F)cc2)CC1)Nc1ccccc1,-1,7,9,-7,nt,nt
Cc1csc(NC(=O)C2CCCN(S(=O)(=O)c3ccc4c(c3)oc(=O)n4C)C2)n1 (configuration not stated),1,-10,19,21*,0,1
COc1ccc(CC(=O)Nc2cccc(-c3ccc4nnc(C)n4n3)c2)cc1OC,2,-9,14,-4,nt,nt
O=C1N/C(=N/O)S/C1=C\c1ccccc1-n1cccn1,-2,-15,-5,16*,0,0
CCC(C)n1c(SCC(=O)NCc2ccco2)nnc1-c1cccc(S(=O)(=O)N2CCOCC2)c1 (configuration not stated),-2,-7,1,15*,-1,-1
CC(C)C[C@H](NC(=O)c1[nH]cnc1C(=O)Nc1ccccc1)C(=O)OC(C)(C)C,0,-19,5,16*,0,-6
CCOC(=O)C1CCN(c2nc(C)cc(C)c2C#N)CC1,-2,3,0,16*,0,-3
COc1cc(C(=O)Nc2nnc(Cc3ccccc3)s2)cc(OC)c1OC,-2,4,-2,-1,nt,nt
COc1ccc(C(NC(=O)C2CCN(CCOc3ccc(Cl)cc3Cl)CC2)c2ccccn2)cc1 (configuration not stated),3,9,12,-3,nt,nt
COC(=O)c1c(NC(=O)C2COc3ccccc3O2)sc2c1CCN(Cc1ccccc1)C2 (configuration not stated),2,24,8,-3,nt,nt
O=C(NCC(=O)N1CCCCCCC1)c1cccc([N+](=O)[O-])c1,2,-8,-3,15*,-1,-1
CCOC(=O)[C@H]1[C@H]2COc3ccc(OC)cc3[C@@H]2N2C(=O)[C@H](C)NC(=O)[C@@]12C,0,-1,1,20*,-1,-2
CCOC(=O)c1cc2cc(OC)ccc2n1C1CCN(CCc2ccccc2)CC1,nt,-10,nt,20*,0,-7
CN(C)C(=O)c1cccc(-c2cccc(-c3nc(C(=O)NCc4ccccc4)cc4c3[C@H](CCO)N(S(=O)C(C)(C)C)C4)c2)c1 (some centres not stated),nt,-11,nt,-4,nt,nt
CC(C)Sc1cc(N2CCOCC2)nc(-c2ccc(Cl)cc2)n1,0,-9,0,14*,0,9
CCCC(=O)N1CC2(C)CN(C(=O)CCC)CC(CCC)(C1)C2=O,-1,-9,-1,16*,-1,-4
Cc1ccc([C@@H]2CC=C(C(=O)O)[C@H](c3ccc(C(C)(C)C)cc3)N2S(=O)(=O)c2ccc(C)cc2)cc1,5,-1,11,24*,0,7
SMILES,MC4R barr agon,EBI2 antag,MC4R antag cAMP,m5-HT2A agonist,OPRM1 ag,HTR2A ag conf
CCCCn1c(N)c(N(CCC(C)C)C(=O)c2ccc([N+](=O)[O-])s2)c(=O)[nH]c1=O,-2,-2,2,19*,0,-4
O=C(NCc1ccc2c(c1)OCO2)C(=O)NCC(c1ccco1)N1CCN(c2ccccc2)CC1 (configuration not stated),-2,13,3,-4,nt,nt
C=CCn1c2ccccc2c2nnc(SCCN3CCOCC3)nc21,-3,11,7,1,nt,nt
Cc1cc(C)nc(Nc2n[nH]c(COc3ccccc3)n2)n1,-2,5,10,2,nt,nt
Cc1cc(S(=O)(=O)Nc2cccnc2)c(C)s1,-3,1,1,21*,0,-1
Cc1cccc(CN2CCN(c3ncccn3)CC2)c1,-1,5,-2,37*,-1,93*
CC(C)C[C@H]1C(=O)N2CCC[C@H]2[C@]2(O)O[C@](NC(=O)C3C=C4c5cccc6[nH]c(Br)c(c56)C[C@H]4N(C)C3)(C(C)C)C(=O)N12 (some centres not stated),1,90*,23,48*,0,174*
C=CCN1C(=O)c2ccc(C(=O)NCC(=O)Nc3c(C)cc(C)cc3C)cc2C1=O,0,8,-10,10,nt,nt
O=S(=O)(c1ccc(Br)cc1)N1CCCN(Cc2cccc(F)c2)CC1,0,-3,2,7,nt,nt
Cc1nc(N2CCC(C)CC2)c2c(C)c(C(=O)Nc3ccc(C)c(F)c3)sc2n1,2,-15,12,2,nt,nt
CCOC(=O)N(C)C[C@@H]1OCc2cnnn2CCCC(=O)N([C@H](C)CO)C[C@@H]1C,2,-1,2,-4,nt,nt
O=C(COC(=O)c1ccccc1Nc1ccccc1)c1ccccc1,1,15,8,-7,nt,nt
COc1ccc(CN(C)C(=O)Cc2ccc(S(=O)(=O)N3CCOCC3)s2)cc1OC,-1,-5,3,-2,nt,nt
CCOc1ccc2oc(C(=O)Nc3ccc4c(c3)OCO4)c(C)c2c1,0,4,7,-12,nt,nt
COc1cc2c(cc1OC)CN(c1nc(CN3CCCC3)nc3sc(C)c(C)c13)CC2,-2,-61,9,35*,-1,32*
COc1ccccc1-c1ccc2c(c1)C(C)(Cc1ccc(Cl)c(Cl)c1)C(=O)N2 (configuration not stated),-1,12,3,23*,-1,-4
Cc1cc2c(cc1S(=O)(=O)CCC(=O)N(C)C1CCCCC1)OCC(=O)N2,0,10,7,0,nt,nt
CSc1nnnn1-c1c(C)cccc1C,-1,7,-1,3,nt,nt
COc1ccc(CN(C)C[C@H]2OCCCC[C@H](C)Oc3ccc(NC(=O)CCC(F)(F)F)cc3C(=O)N([C@@H](C)CO)C[C@@H]2C)cc1,2,4,-3,4,nt,nt
COc1ccccc1NC(=S)N(CCc1c(C)[nH]c2ccccc12)Cc1cccs1,0,7,1,16*,-1,-5
COc1ccccc1NS(=O)(=O)c1cccc(C(=O)NNC(=O)c2ccc(O)c(Cl)c2)c1,-5,-4,11,16*,0,-3
